The target in series [1] is T1, CDYL2 (Homo sapiens, UniProt Q8N8U2).
T1 sequence (Q8N8U2 1-75): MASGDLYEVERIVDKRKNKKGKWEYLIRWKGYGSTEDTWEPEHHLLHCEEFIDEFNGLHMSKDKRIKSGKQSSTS
The experiment in a line: TR-FRET competitive displacement assay. In kind it is binding.

For series [2], the target named is T2, CBX7 (Mus musculus, UniProt Q8VDS3).
T2 sequence (Q8VDS3 1-158): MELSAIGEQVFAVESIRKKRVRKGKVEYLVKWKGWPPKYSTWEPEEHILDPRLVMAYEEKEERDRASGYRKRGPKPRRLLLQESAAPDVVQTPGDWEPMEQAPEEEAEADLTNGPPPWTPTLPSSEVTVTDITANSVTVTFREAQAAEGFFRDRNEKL
Nature of the series: CBX7 GFP reporter assay in mESCs. In kind it is cell-based. To be noted: result in words. (In a reporter assay the amount or activity of a reporter protein is the signal.)

The test system of series [3] is CBX2, CBX6, and CBX7. The experiment in a line: ChIP-qPCR at endogenous Polycomb target genes. In kind it is cell-based, mouse. To be noted: 20 μM, wild-type mESCs (absence of CBX8). On the technique in general: Quantitative PCR measures a nucleic acid by following its amplification.
The target of series [4] is T3, CBX8 (Mus musculus, UniProt Q9QXV1).
T3 sequence (Q9QXV1 1-362): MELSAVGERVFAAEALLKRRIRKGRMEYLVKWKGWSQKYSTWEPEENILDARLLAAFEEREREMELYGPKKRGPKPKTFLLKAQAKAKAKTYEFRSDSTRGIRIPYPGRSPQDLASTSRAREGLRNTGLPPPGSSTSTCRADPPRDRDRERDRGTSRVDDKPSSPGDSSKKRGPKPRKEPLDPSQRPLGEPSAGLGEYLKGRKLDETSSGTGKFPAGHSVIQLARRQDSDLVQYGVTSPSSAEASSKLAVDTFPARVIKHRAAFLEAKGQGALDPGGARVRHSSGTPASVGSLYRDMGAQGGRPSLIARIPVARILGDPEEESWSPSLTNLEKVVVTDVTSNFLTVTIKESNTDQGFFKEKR
The experiment in a line: CBX8 GFP reporter assay in mESCs. The series is classed as cell-based. The following applies: 48 h, result in words. Summed up:
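Mouse ESC reporter line carrying 12xZFHD1, 4xGAL4 and 7xTetO sites upstream of a Puromycin-GFP gene, made by recombinase-mediated cassette exchange. Cells grown feeder-free in high-glucose DMEM with 13.5% FBS and LIF. 2,000 cells/well seeded onto compound in triplicate: 10-point 2-fold series, or for ester analogues 15-point 1.5-fold series with 0.06% DMSO final. 48 h at 37°C. GFP read by flow cytometry on gated live single cells.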

In series [5] the test system is mESCs. The experiment in a line: CellTiter-Glo cell viability assay. The series is classed as cell-based, mouse. The following applies: 48 h, result in words. The method in brief: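 mESCs plated at 5,000 cells/well onto a ten-point 1:2 compound dilution series in mESC medium. 48 h at 37°C, 5% CO2. Lysed with CellTiter-Glo reagent; luminescence read after 15 min at room temperature in dim light.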

The target in series [6] is T4, 274 purified Kme readers (Homo sapiens, UniProt O00257).
T4 sequence (O00257 1-69): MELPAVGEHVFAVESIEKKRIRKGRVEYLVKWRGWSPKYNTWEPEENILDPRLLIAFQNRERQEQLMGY
Nature of the series: Protein domain microarray. To be noted: 1 μM, qualitative. The series is classed as binding.

The target of series [7] is T5, 274 purified Kme readers (Homo sapiens, UniProt O95503).
T5 sequence (O95503 1-69): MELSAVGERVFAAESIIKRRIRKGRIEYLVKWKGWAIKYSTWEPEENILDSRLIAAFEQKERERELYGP
The experiment in a line: Protein domain microarray. The series is classed as binding. The following applies: 1 μM, qualitative.

The target in series [8] is T6, 274 purified Kme readers (Homo sapiens, UniProt O95931).
T6 sequence (O95931 1-69): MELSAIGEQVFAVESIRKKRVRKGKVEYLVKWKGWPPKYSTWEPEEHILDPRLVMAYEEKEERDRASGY
Nature of the series: Protein domain microarray. To be noted: 1 μM, qualitative. The series is classed as binding.

The target of series [9] is 274 purified Kme readers (Homo sapiens, UniProt P45973). Nature of the series: Protein domain microarray. In kind it is binding. The following applies: 1 μM, qualitative.
In series [10] the target is 274 purified Kme readers (Homo sapiens, UniProt P83916). The experiment in a line: Protein domain microarray. The series is classed as binding. The following applies: 1 μM, qualitative.
Series [11] concerns the target 274 purified Kme readers (Homo sapiens, UniProt Q13185). Nature of the series: Protein domain microarray. In kind it is binding. The following applies: 1 μM, qualitative.
Series [12] addresses T7, 274 purified Kme readers (Homo sapiens, UniProt Q14781).
T7 sequence (Q14781 1-70): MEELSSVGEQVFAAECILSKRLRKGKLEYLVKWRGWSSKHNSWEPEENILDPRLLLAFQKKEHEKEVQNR
The experiment in a line: Protein domain microarray. The series is classed as binding. To be noted: 1 μM, qualitative.

The target of series [13] is T8, 274 purified Kme readers (Homo sapiens, UniProt Q8N8U2).
T8 sequence (Q8N8U2 1-67): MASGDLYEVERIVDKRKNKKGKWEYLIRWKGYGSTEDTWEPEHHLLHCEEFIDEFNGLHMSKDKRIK
Nature of the series: Protein domain microarray. The series is classed as binding. The following applies: 1 μM, qualitative.

The target of series [14] is T9, 274 purified Kme readers (Homo sapiens, UniProt Q9HC52).
T9 sequence (Q9HC52 1-69): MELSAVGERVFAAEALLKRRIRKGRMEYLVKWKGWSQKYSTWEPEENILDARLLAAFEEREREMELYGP
Nature of the series: Protein domain microarray. In kind it is binding. The following applies: 1 μM, qualitative.

The results in this text go back to paper PMC9035045 (Cell chemical biology, 2021).

Non-standard residues stand in square brackets, D forms with d. Residues, ends and D or L forms follow the SMILES beside them. *: point of attachment. NH(CH2CH2O)11C2H4NHBiotinyl = O=C(CCCC[C@@H]1SC[C@@H]2NC(=O)N[C@@H]21)NCCOCCOCCOCCOCCOCCOCCOCCOCCOCCOCCOCCN*; Lys(iBu,2-norbornyl) = CC(C)CN(CCCC[C@H](N)C(=O)O)C1CC2CCC1C2; Lys(Me,2-norbornyl) = CN(CCCC[C@H](N)C(=O)O)C1CC2CCC1C2; Nva(5-morpholino) = N[C@@H](CCCN1CCOCC1)C(=O)O; Benzoyl(4-tBu) = CC(C)(C)c1ccc(C(=O)*)cc1; Gly(cBu) = N[C@H](C(=O)O)C1CCC1

274 purified Kme readers (Homo sapiens, UniProt P45973), sequence (P45973 1-78): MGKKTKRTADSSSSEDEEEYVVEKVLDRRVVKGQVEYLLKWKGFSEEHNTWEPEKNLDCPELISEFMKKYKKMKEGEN
274 purified Kme readers (Homo sapiens, UniProt P83916), sequence (P83916 1-79): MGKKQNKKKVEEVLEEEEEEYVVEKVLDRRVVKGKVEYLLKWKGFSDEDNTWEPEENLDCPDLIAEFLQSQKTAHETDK
274 purified Kme readers (Homo sapiens, UniProt Q13185), sequence (Q13185 1-88): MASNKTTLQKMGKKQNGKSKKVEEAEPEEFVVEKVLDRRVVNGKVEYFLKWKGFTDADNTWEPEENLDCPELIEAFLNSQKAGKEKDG

For `COC(=O)[C@H](CO)NC(=O)[C@H](CCCCN(CC(C)C)C1CC2CCC1C2)NC(=O)[C@H](CCCN1CCOCC1)NC(=O)[C@@H](NC(=O)[C@H](Cc1ccccc1)NC(=O)c1ccc(C(C)(C)C)cc1)C1CCC1` (stereo partly drawn) [Compound 34, Methyl N^6-(bicyclo[2.2.1]heptan-2-yl)-N^2-((S)-2-((S)-2-((S)-2-(4-(tert-butyl)benzamido)-3-phenylpropanamido)-2-cyclobutylacetamido)-5-morpholinopentanoyl)-N^6-isobutyl-L-lysyl-L-serinate] ({Benzoyl(4-tBu)}-F[Gly(cBu)][Nva(5-morpholino)][Lys(iBu,2-norbornyl)]S-OMe), the half-maximal inhibitory concentration (IC50) (in general, the midpoint of a concentration-inhibition curve) in series [1] is about 100 µM. In series [2], the “cellular activity in the CBX7 reporter cell line” value was “no cellular activity”. For the same molecule, in [3], the “chromatin binding of CBX2, CBX6, and CBX7” value is recorded as “minimal effects on chromatin binding”.
In turn, `COC(=O)[C@H](CO)NC(=O)[C@H](CCCCN(C)C1CC2CCC1C2)NC(=O)[C@H](CCCN1CCOCC1)NC(=O)[C@@H](NC(=O)[C@H](Cc1ccccc1)NC(=O)c1ccc(C(C)(C)C)cc1)C1CCC1` (stereo partly drawn) [Compound 38, Methyl N^6-(bicyclo[2.2.1]heptan-2-yl)-N^2-((S)-2-((S)-2-((S)-2-(4-(tert-butyl)benzamido)-3-phenylpropanamido)-2-cyclobutylacetamido)-5-morpholinopentanoyl)-N^6-methyl-L-lysyl-L-serinate] ({Benzoyl(4-tBu)}-F[Gly(cBu)][Nva(5-morpholino)][Lys(Me,2-norbornyl)]S-OMe) yielded an IC50 in series [1] of 0.96 ± 0.14 µM. In addition, in [4], the “GFP reactivation / cellular activity in the CBX8 reporter assay” value is reported as “no cellular activity”. Further, the cytotoxicity entry in series [5] is “no cytotoxicity up to 100 μM”.
Turning to `CC(C)CN(CCCC[C@H](NC(=O)[C@H](CCCN1CCOCC1)NC(=O)[C@@H](NC(=O)[C@H](Cc1ccccc1)NC(=O)c1ccc(C(C)(C)C)cc1)C1CCC1)C(=O)N[C@@H](CO)C(=O)NCCOCCOCCOCCOCCOCCOCCOCCOCCOCCOCCOCCNC(=O)CCCC[C@@H]1SC[C@@H]2NC(=O)N[C@@H]21)C1CC2CCC1C2` (stereo partly drawn) [Compound 39] ({Benzoyl(4-tBu)}-F[Gly(cBu)][Nva(5-morpholino)][Lys(iBu,2-norbornyl)]S-{NH(CH2CH2O)11C2H4NHBiotinyl}), the “binding to CBX4 on microarray” value in series [6] was “less strongly”. The “binding to CBX6 on microarray” value in [7] is listed as “less strongly”. In series [8], the “binding to CBX7 on microarray” value is reported as “less strongly”. The “binding to CBX5 on microarray” value in series [9] is “did not display binding”. In addition, in [10], the “binding to CBX1 on microarray” value was “did not display binding”. In series [11], the “binding to CBX3 on microarray” value is reported as “did not display binding”. Also, the “binding to CBX2 CD on microarray” value in series [12] is recorded as “bound strongly”. The “binding to the CD of CDYL2 on microarray” value in series [13] is “weakly”. The “binding to CBX8 CD on microarray” value in series [14] is given as “bound strongly”.
